Activity calls are given as the source filed them. The rule behind the calls is not given here.
How the values were obtained:
[1] = Time taken to reach the maximum concentration of compound at 1 uM/dg administered intravenously; type: ADME, organism-based; conditions: in vivo, iv
Summary of the method: (§1)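 Male Sprague-Dawley rats (300 g) with arterial catheters, used 24 h after surgery; rats dosed orally were starved 18 h. Drug was given po or iv. Blood (100–250 μL) was sampled at intervals up to 12 h and assayed by HPLC-fluorescence (ex 285, em 365) or GC/MS against spiked blank-blood standard curves. Cmax and tmax were taken from concentration–time curves; n = 4–6.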

[2] = Area under curve at 1 uM/dg administered intravenously; type: ADME; conditions: iv
Summary of the method: (§2)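 Male Sprague-Dawley rats (300 g) carrying arterial catheters, used 24 h after surgery; animals dosed orally were starved 18 h beforehand. Blood was sampled at intervals up to 12 h after dosing. Drug levels were measured by HPLC with fluorescence detection (ex 285, em 365) or by GC/MS, calibrated against spiked blank blood. AUC was taken from concentration-time curves; n = 4–6.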

[3] = Maximum concentration of the drug at 20 umol/dg administered perorally; type: ADME, organism-based; parameters: route oral; conditions: in vivo, po; summary of the method: as §1
Rattus norvegicus [4] = experiment: In vivo evaluation for DOPA accumulation in the hemispheres in male rats at highest test dose of 45 uM/Kg; inactive; type: functional, organism-based
Summary of the method: (§3)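 Male Sprague-Dawley rats were pretreated with reserpine 5 mg/kg sc 18 h before dosing. DOPA and 5-HTP in limbic system, striatum and hemispheres were measured by HPLC with electrochemical detection. Dose-response curves used 4–6 dose levels (n = 4) for each region; ED50 was estimated graphically. Partial responses are given as the maximal % reduction at the highest dose tested.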

Rattus norvegicus [5] = experiment: In vivo evaluation for 5-HTP accumulation in the limbic system in male rats (po); type: functional; summary of the method: as §3
[6] = Half life of compound at 1 uM/dg administered intravenously; type: ADME, organism-based; conditions: in vivo, iv; summary of the method: as §2
Rattus norvegicus [7] = experiment: In vivo evaluation for 5-HTP accumulation in the corpus striatum in male rats.(sc); type: functional
Summary of the method: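 Male Sprague-Dawley rats (200–300 g), reserpine-pretreated (5 mg/kg sc, 18 h before). Test drug was given sc in 4–6 doses (n = 4 per dose), with separate curves per brain area. 5-HTP in corpus striatum was measured by HPLC with electrochemical detection. ED50 was read from the dose–response curve.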

Rattus norvegicus [8] = experiment: Maximal reduction in percent (Partial response) of DOPA accumulation rat hemispheres at highest test dose of 61 uM/Kg (po); Inactive; type: functional, organism-based; summary of the method: as §3
Rattus norvegicus [9] = experiment: In vivo evaluation for DOPA accumulation in the corpus striatum in male rats at highest test dose of 45 uM/Kg; inactive; type: functional, organism-based; summary of the method: as §3
Rattus norvegicus [10] = experiment: Maximal reduction in percent (Partial response) of DOPA accumulation rat corpus striatum at highest test dose of 61 uM/Kg (po); type: functional; summary of the method: as §3
Rattus norvegicus [11] = experiment: In vivo evaluation for 5-HTP accumulation in the limbic system in male rats (sc); type: functional; summary of the method: as §3
Rattus norvegicus [12] = species on record: Rattus norvegicus; experiment: Compound was tested for 5-HT behavioral response in reserpine pretreated rats; +5HT syndrome; type: functional, organism-based
Summary of the method: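 Male Sprague-Dawley rats (200–300 g) were given reserpine 5 mg/kg sc 18 h before testing, then the test drug sc in the neck (n = 4). Motor activity was recorded by photocells for 30 min, with gross behaviour observed throughout. 5-HT syndrome: flat body posture, extended limbs, reciprocal forepaw treading. DA response: locomotion and stereotypies.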

Rattus norvegicus [13] = experiment: Maximal reduction in percent (Partial response) of DOPA accumulation rat limbic system at highest test dose of 61 uM/Kg (po); type: functional
Rattus norvegicus [14] = experiment: In vivo evaluation for 5-HTP accumulation in the hemispheres in male rats (sc); type: functional; summary of the method: as §3
D(2) dopamine receptor = D(2) dopamine receptor (Rattus norvegicus, UniProt P61169); experiment: Displacement of [3H]spiperone from dopamine receptor D2
Summary of the method: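 Rat striatal membranes in 50 mM potassium phosphate buffer (3 mg original tissue) incubated with 0.5 nM [3H]spiperone for 10 min at 37 °C. Nonspecific binding was defined with 10 μM 6,7-ADTN. Ki was calculated by Cheng–Prusoff; triplicates, 3–7 experiments.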

[15] = Maximum concentration of the drug at 1 umol/dg administered intravenously; type: ADME, organism-based; parameters: route intravenous; conditions: in vivo, iv
Summary of the method: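 Male Sprague-Dawley rats (300 g) with arterial catheters were dosed 24 h after surgery; orally dosed rats were starved 18 h beforehand. Blood was sampled at intervals up to 12 h and analysed by HPLC with fluorescence detection (ex 285, em 365) or by GC/MS. Cmax is in pmol/mL and tmax in min, mean ± SEM, n = 4–6.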

[16] = Bioavailability in rat; type: ADME, organism-based; conditions: in vivo
Summary of the method: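 Blood was drawn at intervals up to 12 h and assayed by HPLC-fluorescence or GC/MS against spiked blank-blood standards. F is the ratio of oral to intravenous areas under the blood concentration-time curves; n = 4–6.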

Rattus norvegicus [17] = experiment: In vivo evaluation for 5-HTP accumulation in the hemispheres in male rats (po); type: functional; summary of the method: as §3
[18] = Area under curve at 20 uM/dg administered perorally; type: ADME; conditions: po; summary of the method: as §2
Rattus norvegicus [19] = experiment: In vivo evaluation for 5-HTP accumulation in the corpus striatum in male rats (po); type: functional; summary of the method: as §3
Rattus norvegicus [20] = experiment: In vivo evaluation for DOPA accumulation in the limbic system in male rats at highest test dose of 45 uM/Kg; inactive; type: functional, organism-based; summary of the method: as §3

Chain of D(2) dopamine receptor (P61169 whole entry): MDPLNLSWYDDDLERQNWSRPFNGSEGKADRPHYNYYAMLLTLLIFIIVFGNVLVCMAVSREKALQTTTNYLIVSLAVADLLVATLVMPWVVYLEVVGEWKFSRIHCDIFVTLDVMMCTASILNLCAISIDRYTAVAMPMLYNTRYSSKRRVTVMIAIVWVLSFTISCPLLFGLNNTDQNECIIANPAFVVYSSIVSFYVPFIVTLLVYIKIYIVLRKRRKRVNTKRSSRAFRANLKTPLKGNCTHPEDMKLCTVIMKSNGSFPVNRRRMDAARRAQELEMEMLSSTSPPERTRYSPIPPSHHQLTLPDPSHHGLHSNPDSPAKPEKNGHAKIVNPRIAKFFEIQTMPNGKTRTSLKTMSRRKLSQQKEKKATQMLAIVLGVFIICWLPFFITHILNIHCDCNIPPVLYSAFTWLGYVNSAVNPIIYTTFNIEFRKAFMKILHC

`CCCN(CCC)C1CCc2cccc(O)c2C1` (racemic) [8-OH-DPAT] gave a Tmax at 1 µM [1] of 3 min, an AUC [2] of 213 pM/h/g and a Cmax [3] of 63 pM ml-1. For the same compound, the ED50 (Rattus norvegicus [4]) was “inactive”, the ED50 (Rattus norvegicus [5]) was 3 µmol/kg and the half-life [6] was 72 min. For the same compound, the ED50 (Rattus norvegicus [7]) was 0.052 µmol/kg, the Reduction (Rattus norvegicus [8]) was “inactive” and the ED50 (Rattus norvegicus [9]) was “inactive”. For the same compound, the Reduction (Rattus norvegicus [10]) was 43%, the ED50 (Rattus norvegicus [11]) was 0.052 µmol/kg and the Behavioral response (Rattus norvegicus [12]) was “Active”. The Reduction (Rattus norvegicus [13]) was 35%, the ED50 (Rattus norvegicus [14]) was 0.063 µmol/kg and the Ki (D(2) dopamine receptor) was 1360 nM. It also gave a Cmax [15] of 344 pM ml-1, a bioavailability [16] of 2.4% and an ED50 (Rattus norvegicus [17]) of 7.9 µmol/kg. For the same compound, the AUC [18] was 104 pM/h/g, the ED50 (Rattus norvegicus [19]) was 7.9 µmol/kg and the ED50 (Rattus norvegicus [20]) was “inactive”.

Reference: ChEMBL document CHEMBL1126740, “(S)- and (R)-8-(di-n-propylamino)-6,7,8,9-tetrahydro-3H-benz[e]indole-1-carbaldehyde: a new class of orally active 5-HT1A-receptor agonists” (J Med Chem, 1993)
